# Test results from ChEMBL document CHEMBL1144895, “Synthesis and anticonvulsant activity of novel bicyclic acidic amino acids” (J Med Chem, 2003).
# How the values were obtained:
# [1] = system: Mus musculus; test: In vivo anticonvulsant activity determined as icv dose that blocked 3,5-DHPG induced tonic seizures induced in DBA/2 mice after; type: functional; conditions: central
# [2] = system: Mus musculus; test: In vivo anticonvulsant activity determined as icv dose that blocked 3,5-DHPG induced clonic seizures induced in DBA/2 mice; type: functional; conditions: central
# [3] = system: Mus musculus; test: In vivo anticonvulsant activity determined as icv dose that blocked clonic seizures induced by audiogenic stimuli in DBA/2 mice after pretreatment with D-serine; type: functional; conditions: central
# [4] = system: Mus musculus; test: In vivo anticonvulsant activity determined as icv dose that blocked clonic seizures induced in DBA/2 mice by audiogenic stimuli; type: functional; conditions: central
# Method in brief: (§1)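 Male DBA/2 mice (6–12 g, 22–26 days old) received icv drug or vehicle (10 μL, 1 mm anterior to bregma, 1 mm lateral, 3 mm depth) under light ether anaesthesia. Drug was dissolved in DMSO, pH 7.3–7.7 with phosphate buffer. 45 min later, 110 dB bell for 60 s; wild running, clonus, tonic extension scored.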
# [5] = system: Mus musculus; test: In vivo anticonvulsant activity determined as icv dose that blocked NMDA-induced tonic seizures induced in DBA/2 mice after ip administration; type: functional
# Method in brief: (§2)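 DBA/2 mice, n = 10 per group, were dosed with drug in DMSO buffered to pH 7.3–7.7, then given icv NMDA: 18.7 nmol/mouse for tonic extension or 1.9 nmol/mouse for clonic seizures. ED50 by Litchfield–Wilcoxon, 95% confidence limits.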
# [6] = system: Mus musculus; test: In vivo anticonvulsant activity determined as icv dose that blocked NMDA-induced clonic seizures induced in DBA/2 mice; type: functional; conditions: central; method in brief: as §2
# [7] = system: Mus musculus; test: In vivo anticonvulsant activity determined as icv dose that blocked tonic seizures induced by audiogenic stimuli in DBA/2 mice after pretreatment with D-serine; type: functional; conditions: central
# [8] = system: Mus musculus; test: In vivo anticonvulsant activity determined as icv dose that blocked tonic seizures induced in DBA/2 mice by audiogenic stimuli; type: functional; conditions: central; method in brief: as §1
# [9] = target: Glutamate NMDA receptor; test: In vitro binding affinity for rat cortical membrane N-methyl-D-aspartate glutamate receptor determined using [3H]CPP as radioligand
# [10] = system: Mus musculus; test: In vivo anticonvulsant activity determined as ip dose that blocked 3,5-DHPG induced tonic seizures induced in DBA/2 mice; type: functional
# Method in brief: (§3)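 DBA/2 mice (n = 10 per group) given agent ip at 10–100 μmol/kg 15 min before icv DHPG (1.5 μmol); seizure-related activity observed for 90 min.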
# [11] = target: T1, Metabotropic glutamate receptor 4 (Rattus norvegicus, UniProt P31423); test: Inhibitory constant against cloned rat Metabotropic glutamate receptor 4 expressed in Chinese Hamster Ovary (CHO) cells; type: cell-based
# T1 sequence (P31423 whole entry): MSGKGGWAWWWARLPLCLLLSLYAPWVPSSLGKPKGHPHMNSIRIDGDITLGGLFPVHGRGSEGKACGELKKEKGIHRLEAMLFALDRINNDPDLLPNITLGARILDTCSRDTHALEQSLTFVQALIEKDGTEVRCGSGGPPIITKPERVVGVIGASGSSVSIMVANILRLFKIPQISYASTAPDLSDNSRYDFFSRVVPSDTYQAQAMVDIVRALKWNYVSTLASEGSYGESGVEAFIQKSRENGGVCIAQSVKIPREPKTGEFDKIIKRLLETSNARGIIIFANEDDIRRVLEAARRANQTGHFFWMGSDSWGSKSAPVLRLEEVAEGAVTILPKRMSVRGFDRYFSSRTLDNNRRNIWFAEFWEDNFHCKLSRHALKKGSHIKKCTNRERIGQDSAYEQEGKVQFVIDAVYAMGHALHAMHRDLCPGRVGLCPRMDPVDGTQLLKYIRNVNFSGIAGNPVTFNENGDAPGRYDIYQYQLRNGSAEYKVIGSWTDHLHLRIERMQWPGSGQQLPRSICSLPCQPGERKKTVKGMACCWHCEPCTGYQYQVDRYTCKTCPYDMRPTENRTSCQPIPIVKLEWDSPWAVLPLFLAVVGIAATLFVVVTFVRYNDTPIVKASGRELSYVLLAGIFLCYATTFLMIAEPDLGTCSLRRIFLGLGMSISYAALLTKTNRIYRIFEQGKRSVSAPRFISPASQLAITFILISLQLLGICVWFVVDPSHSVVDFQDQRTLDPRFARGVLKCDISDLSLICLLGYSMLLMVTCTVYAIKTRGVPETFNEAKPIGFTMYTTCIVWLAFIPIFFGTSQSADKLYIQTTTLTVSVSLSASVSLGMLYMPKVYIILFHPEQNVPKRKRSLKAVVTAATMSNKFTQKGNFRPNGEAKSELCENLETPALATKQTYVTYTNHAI
# Method in brief: (§4)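 Cloned rat mGluR1α, mGluR2, mGluR4a or mGluR5a stably expressed in CHO cell lines; cells maintained and tested by a previously described procedure.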
# [12] = target: T2, Metabotropic glutamate receptor 5 (Rattus norvegicus, UniProt P31424); test: Inhibitory constant against cloned rat Metabotropic glutamate receptor 5 expressed in Chinese Hamster Ovary (CHO) cells; type: cell-based; method in brief: as §4
# T2 sequence (P31424 whole entry): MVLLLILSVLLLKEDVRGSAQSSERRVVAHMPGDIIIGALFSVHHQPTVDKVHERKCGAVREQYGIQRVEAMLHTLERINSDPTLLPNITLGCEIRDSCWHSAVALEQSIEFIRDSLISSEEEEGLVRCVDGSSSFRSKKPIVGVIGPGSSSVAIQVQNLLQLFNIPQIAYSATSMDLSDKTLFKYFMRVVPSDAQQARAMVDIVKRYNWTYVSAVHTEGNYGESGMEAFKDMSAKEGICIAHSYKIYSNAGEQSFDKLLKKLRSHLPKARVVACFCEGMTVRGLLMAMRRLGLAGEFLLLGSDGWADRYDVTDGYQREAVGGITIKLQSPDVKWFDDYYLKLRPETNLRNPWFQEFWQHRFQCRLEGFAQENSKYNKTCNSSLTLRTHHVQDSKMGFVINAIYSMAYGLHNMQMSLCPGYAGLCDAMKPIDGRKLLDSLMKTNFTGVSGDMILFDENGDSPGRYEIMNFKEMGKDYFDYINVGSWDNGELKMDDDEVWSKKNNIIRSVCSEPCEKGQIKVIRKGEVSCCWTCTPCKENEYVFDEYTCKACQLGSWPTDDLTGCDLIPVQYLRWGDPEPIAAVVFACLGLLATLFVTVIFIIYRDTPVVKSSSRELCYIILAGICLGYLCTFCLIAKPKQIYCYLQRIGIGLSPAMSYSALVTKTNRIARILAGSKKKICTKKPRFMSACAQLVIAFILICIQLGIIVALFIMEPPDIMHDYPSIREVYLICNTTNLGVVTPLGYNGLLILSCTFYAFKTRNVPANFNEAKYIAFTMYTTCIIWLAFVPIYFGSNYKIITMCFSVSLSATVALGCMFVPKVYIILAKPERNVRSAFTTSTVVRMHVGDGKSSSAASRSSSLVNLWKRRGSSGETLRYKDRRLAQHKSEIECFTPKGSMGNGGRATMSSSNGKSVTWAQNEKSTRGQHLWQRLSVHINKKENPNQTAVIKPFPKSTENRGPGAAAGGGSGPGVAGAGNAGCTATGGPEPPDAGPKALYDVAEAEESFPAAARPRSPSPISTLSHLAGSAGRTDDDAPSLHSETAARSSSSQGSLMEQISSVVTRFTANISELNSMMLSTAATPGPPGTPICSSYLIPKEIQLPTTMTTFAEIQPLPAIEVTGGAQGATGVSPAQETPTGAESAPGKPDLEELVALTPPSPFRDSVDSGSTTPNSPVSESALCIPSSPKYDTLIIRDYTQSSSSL
# [13] = system: Mus musculus; test: In vivo anticonvulsant activity determined as ip dose that blocked NMDA-induced tonic seizures induced in DBA/2 mice; type: functional
# [14] = organism: Rattus norvegicus; test: Agonist activity tested in rat cortical slice model; type: functional
# Method in brief: (§5)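 Rat cortical slice model; compounds tested up to 1000 μM both as agonists and as antagonists. Antagonism measured against responses to NMDA (10 μM), AMPA (5 μM) or KA (5 μM), agonist applied for a further 90 s.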
# [15] = system: Mus musculus; test: In vivo anticonvulsant activity determined as ip dose that blocked clonic seizures induced by audiogenic stimuli in DBA/2 mice after pretreatment with D-serine; type: functional
# Method in brief: (§6)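 DBA/2 mice pretreated with D-serine (300 nmol/mouse, icv) 30 min […], then tested for audiogenic seizures (110 dB sound, clonic/tonic phases scored).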
# [16] = target: T1, Metabotropic glutamate receptor 4; test: Activity tested at cloned rat Metabotropic glutamate receptor 4 expressed in Chinese Hamster Ovary (CHO) cells; type: functional, cell-based; method in brief: as §4
# [17] = target: Glutamate receptor ionotropic, kainate; test: In vitro binding affinity for rat cortical membrane KA receptor determined using [3H]KA as radioligand
# [18] = target: Metabotropic glutamate receptor 1 (Rattus norvegicus, UniProt P23385); test: Inhibitory constant against cloned rat Metabotropic glutamate receptor 1 expressed in Chinese Hamster Ovary (CHO) cells; type: cell-based; method in brief: as §4
# Chain of Metabotropic glutamate receptor 1 (P23385 whole entry): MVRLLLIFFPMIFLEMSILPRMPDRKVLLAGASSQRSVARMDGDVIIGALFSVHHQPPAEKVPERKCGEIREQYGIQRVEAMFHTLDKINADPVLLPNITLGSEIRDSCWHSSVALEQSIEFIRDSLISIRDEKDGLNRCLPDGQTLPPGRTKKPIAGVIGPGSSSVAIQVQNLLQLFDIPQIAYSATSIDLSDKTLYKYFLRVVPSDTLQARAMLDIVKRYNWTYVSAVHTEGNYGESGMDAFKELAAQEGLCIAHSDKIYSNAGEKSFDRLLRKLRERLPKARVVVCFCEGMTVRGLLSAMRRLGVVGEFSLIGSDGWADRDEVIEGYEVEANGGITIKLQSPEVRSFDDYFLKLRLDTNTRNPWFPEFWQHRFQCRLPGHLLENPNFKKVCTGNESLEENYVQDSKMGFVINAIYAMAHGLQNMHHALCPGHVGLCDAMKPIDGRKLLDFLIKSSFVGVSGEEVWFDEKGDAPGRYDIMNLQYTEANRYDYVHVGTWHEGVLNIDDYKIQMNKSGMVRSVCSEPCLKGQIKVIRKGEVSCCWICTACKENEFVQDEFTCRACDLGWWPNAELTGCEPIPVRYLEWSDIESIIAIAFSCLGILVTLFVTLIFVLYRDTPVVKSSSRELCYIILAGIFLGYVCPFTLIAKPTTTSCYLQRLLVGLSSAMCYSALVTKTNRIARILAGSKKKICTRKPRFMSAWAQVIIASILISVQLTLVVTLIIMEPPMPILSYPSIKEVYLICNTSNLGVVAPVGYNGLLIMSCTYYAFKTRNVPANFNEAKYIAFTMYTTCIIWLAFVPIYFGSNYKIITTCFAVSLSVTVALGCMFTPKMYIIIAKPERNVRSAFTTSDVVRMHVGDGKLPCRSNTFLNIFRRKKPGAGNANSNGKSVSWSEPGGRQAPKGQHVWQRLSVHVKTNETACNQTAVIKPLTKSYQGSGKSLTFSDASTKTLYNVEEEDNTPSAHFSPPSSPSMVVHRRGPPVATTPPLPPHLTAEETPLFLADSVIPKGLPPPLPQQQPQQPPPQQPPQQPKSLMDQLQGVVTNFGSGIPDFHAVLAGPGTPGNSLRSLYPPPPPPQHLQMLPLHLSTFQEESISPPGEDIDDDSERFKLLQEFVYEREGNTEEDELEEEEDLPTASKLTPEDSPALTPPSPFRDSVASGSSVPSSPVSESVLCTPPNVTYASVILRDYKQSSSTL
# [19] = system: Mus musculus; test: In vivo anticonvulsant activity determined as ip dose that blocked tonic seizures induced by audiogenic stimuli in DBA/2 mice after pretreatment with D-serine; type: functional; method in brief: as §6
# [20] = target: Metabotropic glutamate receptor 2 (Rattus norvegicus, UniProt P31421); test: Activity tested at cloned rat mGluR2 receptor expressed in Chinese Hamster Ovary (CHO) cells; type: functional, cell-based
# Chain of Metabotropic glutamate receptor 2 (P31421 whole entry): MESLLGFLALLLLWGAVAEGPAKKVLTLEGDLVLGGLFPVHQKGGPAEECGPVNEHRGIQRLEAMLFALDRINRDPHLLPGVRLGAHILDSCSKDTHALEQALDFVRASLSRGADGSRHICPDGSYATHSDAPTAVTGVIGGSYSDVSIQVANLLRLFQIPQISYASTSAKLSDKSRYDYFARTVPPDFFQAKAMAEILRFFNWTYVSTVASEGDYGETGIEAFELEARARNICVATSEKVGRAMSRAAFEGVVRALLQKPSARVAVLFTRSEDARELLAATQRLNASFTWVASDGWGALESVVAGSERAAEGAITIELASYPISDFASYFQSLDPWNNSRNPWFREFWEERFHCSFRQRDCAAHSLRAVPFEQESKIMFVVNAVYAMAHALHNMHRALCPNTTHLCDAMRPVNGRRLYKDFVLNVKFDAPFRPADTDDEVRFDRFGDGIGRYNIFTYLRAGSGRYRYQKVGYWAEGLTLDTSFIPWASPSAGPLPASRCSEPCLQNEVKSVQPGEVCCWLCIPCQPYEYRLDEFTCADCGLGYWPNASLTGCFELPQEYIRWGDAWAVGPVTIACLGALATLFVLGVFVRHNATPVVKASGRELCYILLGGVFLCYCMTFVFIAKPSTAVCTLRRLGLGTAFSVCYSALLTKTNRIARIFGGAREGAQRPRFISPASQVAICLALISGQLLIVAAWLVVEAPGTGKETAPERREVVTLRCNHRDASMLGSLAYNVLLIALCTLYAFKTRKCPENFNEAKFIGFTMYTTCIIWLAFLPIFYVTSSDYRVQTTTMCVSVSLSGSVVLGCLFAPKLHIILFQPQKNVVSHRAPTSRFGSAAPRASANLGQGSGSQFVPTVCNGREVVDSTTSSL
# Method in brief: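 Rat mGluR2 stably expressed in CHO cells, with cells maintained and tested as described in an earlier report. Agonism was assessed directly. Antagonism was assessed against a response to 30 μM Glu, with test compound at 1 mM.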
# [21] = system: Mus musculus; test: In vivo anticonvulsant activity determined as ip dose that blocked tonic seizures induced in DBA/2 mice by audiogenic stimuli; type: functional
# Method in brief: (§7)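 Male DBA/2 mice (6–12 g, 22–26 days old) given drug or vehicle ip (DMSO, pH 7.3–7.7 with phosphate buffer). After 45 min, a 110 dB sound for 60 s or until clonus; seizures scored (wild running, clonic, tonic, respiratory arrest).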
# [22] = organism: Rattus norvegicus; test: Antagonist activity tested in rat cortical slice model; type: functional; method in brief: as §5
# [23] = system: Mus musculus; test: In vivo anticonvulsant activity determined as ip dose that blocked clonic seizures induced in DBA/2 mice by audiogenic stimuli; type: functional; method in brief: as §7
# [24] = target: T3, Glutamate receptor ionotropic, AMPA (Rattus norvegicus, UniProt P19490+P19491+P19492+P19493); test: Binding affinity of compound was determined against Ionotropic glutamate receptor AMPA receptor, using radioligand [3H]- AMPA; type: protein-complex assay
# [25] = target: T2, Metabotropic glutamate receptor 5; test: Activity tested at cloned rat Metabotropic glutamate receptor 5 expressed in Chinese Hamster Ovary (CHO) cells; type: functional, cell-based
# Method in brief: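 Rat mGluR5a splice variant expressed in a CHO cell line. Compounds were tested for agonist and antagonist action at this receptor.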
# [26] = system: Mus musculus; test: In vivo anticonvulsant activity determined as ip dose that blocked 3,5-DHPG induced clonic seizures induced in DBA/2 mice; type: functional; method in brief: as §3
# [27] = system: Mus musculus; test: In vivo anticonvulsant activity determined as ip dose that blocked 3,5-DHPG induced tonic seizures induced in DBA/2 mice after; type: functional; method in brief: as §3
# [28] = organism: Rattus norvegicus; test: Antagonist activity against responses induced by 10 uM NMDA tested in rat cortical slice model; type: functional
# Method in brief: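 Rat cortical slices; antagonism of responses induced by 10 μM NMDA, agonist applied for a further 90 s; IC50 derived.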
# [29] = system: Mus musculus; test: In vivo anticonvulsant activity determined as ip dose that blocked NMDA-induced tonic seizures induced in DBA/2 mice after ip administration; type: functional
# [30] = organism: Rattus norvegicus; test: Percent inhibition of the response induced by 5 uM of AMPA at a concentration of 1 mM in rat; type: functional
# [31] = system: Mus musculus; test: In vivo anticonvulsant activity determined as ip dose that blocked NMDA-induced clonic seizures induced in DBA/2 mice; type: functional
# [32] = target: T3, Glutamate receptor ionotropic, AMPA; test: In vitro binding affinity for rat cortical membrane Ionotropic glutamate receptor AMPA determined using [3H]AMPA as radioligand
# [33] = target: Metabotropic glutamate receptor 2 (Rattus norvegicus) (UniProt P31421); test: Activity tested at cloned rat mGluR2 receptor expressed in Chinese Hamster Ovary (CHO) cells at 1 mM concentration; type: functional, cell-based
# Chain of Metabotropic glutamate receptor 2 (Rattus norvegicus) (P31421 19-872 limits assumed): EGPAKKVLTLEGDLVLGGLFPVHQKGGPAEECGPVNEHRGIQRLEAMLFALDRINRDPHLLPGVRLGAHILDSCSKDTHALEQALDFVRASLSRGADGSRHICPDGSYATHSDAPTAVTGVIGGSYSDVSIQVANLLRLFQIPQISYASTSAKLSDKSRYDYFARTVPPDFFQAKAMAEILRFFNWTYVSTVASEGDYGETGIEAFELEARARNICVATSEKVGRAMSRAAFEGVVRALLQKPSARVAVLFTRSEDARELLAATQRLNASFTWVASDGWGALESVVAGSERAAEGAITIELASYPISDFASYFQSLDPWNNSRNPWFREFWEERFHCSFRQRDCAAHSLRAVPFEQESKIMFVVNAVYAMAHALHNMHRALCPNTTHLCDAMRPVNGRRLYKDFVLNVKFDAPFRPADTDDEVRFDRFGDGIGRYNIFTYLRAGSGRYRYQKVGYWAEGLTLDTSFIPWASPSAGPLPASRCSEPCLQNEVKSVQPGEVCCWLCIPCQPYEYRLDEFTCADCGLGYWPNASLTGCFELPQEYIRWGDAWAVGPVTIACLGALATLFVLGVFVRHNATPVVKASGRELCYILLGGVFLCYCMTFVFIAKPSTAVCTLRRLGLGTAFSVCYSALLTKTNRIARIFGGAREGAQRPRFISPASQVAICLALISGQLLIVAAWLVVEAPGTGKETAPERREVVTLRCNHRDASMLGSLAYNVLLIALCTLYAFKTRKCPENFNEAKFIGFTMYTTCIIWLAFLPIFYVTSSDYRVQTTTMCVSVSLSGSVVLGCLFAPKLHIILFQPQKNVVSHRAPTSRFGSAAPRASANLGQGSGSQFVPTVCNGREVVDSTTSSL
# Method in brief: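 Cloned rat mGluR2 in CHO cells; test compound at 1 mM, also checked for inhibition of the response to 30 μM Glu.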
# [34] = system: Mus musculus; test: In vivo anticonvulsant activity determined as potency that blocked NMDA-induced tonic seizures induced in DBA/2 mice; type: functional
# [35] = system: Mus musculus; test: In vivo anticonvulsant activity determined as potency that blocked NMDA-induced clonic seizures induced in DBA/2 mice; type: functional
# [36] = system: Mus musculus; test: In vivo anticonvulsant activity determined as potency that blocked clonic seizures induced in DBA/2 mice by audiogenic stimuli; type: functional
# [37] = system: Mus musculus; test: In vivo anticonvulsant activity determined as potency that blocked tonic seizures induced by audiogenic stimuli in DBA/2 mice after pretreatment with D-serine; type: functional; method in brief: as §6
# [38] = system: Mus musculus; test: In vivo anticonvulsant activity determined as potency that blocked clonic seizures induced by audiogenic stimuli in DBA/2 mice after pretreatment with D-serine; type: functional; method in brief: as §6
# [39] = system: Mus musculus; test: In vivo anticonvulsant activity determined as potency that blocked tonic seizures induced in DBA/2 mice by audiogenic stimuli; type: functional
smiles,measurement,setting,value
O=C(O)c1cc(O)c2c(Cl)cc(Cl)cc2n1,ED50,[1],11 µmol/kg
same,ED50,[2],14 µmol/kg
same,ED50,[3],12 µmol/kg
same,ED50,[4],2.4 µmol/kg
same,ED50,[5],22 µmol/kg
same,ED50,[6],26 µmol/kg
same,ED50,[7],8.5 µmol/kg
same,ED50,[8],2.2 µmol/kg
N[C@@H](CCCP(=O)(O)O)C(=O)O,IC50,[9],29 µM
N[C@H](CCCP(=O)(O)O)C(=O)O,IC50,[9],0.88 µM
N[C@]1(C(=O)O)C[C@@H]2ON=C(C(=O)O)[C@@H]2C1 (racemic),ED50,[10],84 µmol/kg
same,Ki,[11],> 1000 µM
same,Ki,[12],440 µM
same,ED50,[13],91 µmol/kg
same,EC50,[14],> 1000 µM
same,ED50,[15],41 µmol/kg
same,EC50,[16],> 1000 µM
same,IC50,[9],> 100 µM
same,IC50,[17],> 100 µM
same,Ki,[18],27 µM
same,ED50,[19],24 µmol/kg
same,EC50,[20],16 µM
same,ED50,[21],25 µmol/kg
same,IC50,[22],> 1000 µM
same,ED50,[23],42 µmol/kg
same,IC50,[24],> 100 µM
N[C@@]1(C(=O)O)CC[C@@H](C(=O)O)C1 (racemic),EC50,[16],800 µM
same,EC50,[20],2 µM
same,EC50,[25],23 µM
N[C@@]1(C(=O)O)C[C@@H]2ON=C(C(=O)O)[C@@H]2C1 (racemic),ED50,[26],70 µmol/kg
same,ED50,[27],45 µmol/kg
same,Ki,[11],> 1000 µM
same,Ki,[12],640 µM
same,EC50,[14],> 1000 µM
same,ED50,[15],33 µmol/kg
same,EC50,[16],> 1000 µM
same,IC50,[9],0.49 µM
same,IC50,[28],14 µM
same,IC50,[17],> 100 µM
same,ED50,[29],39 µmol/kg
same,Ki,[18],94 µM
same,Inhibition,[30],32%
same,ED50,[31],54 µmol/kg
same,ED50,[19],27 µmol/kg
same,IC50,[32],> 100 µM
same,ED50,[21],22 µmol/kg
same,ED50,[23],28 µmol/kg
same,Activation,[33],36%
CC(C)OC(=O)Nc1cccc(Cl)c1 [CHLORPROPHAM],ED50,[1],6.9 µmol/kg
same,ED50,[2],8.7 µmol/kg
same,ED50,[3],5.2 µmol/kg
same,ED50,[4],5.6 µmol/kg
same,ED50,[5],22 µmol/kg
same,ED50,[6],41 µmol/kg
same,ED50,[7],2.8 µmol/kg
same,ED50,[8],2.6 µmol/kg
NC(=O)OCC(COC(N)=O)c1ccccc1 [FELBAMATE],ED50,[34],51 µmol/kg
same,ED50,[35],122 µmol/kg
same,ED50,[36],204 µmol/kg
same,ED50,[37],328 µmol/kg
same,ED50,[38],674 µmol/kg
same,ED50,[39],97 µmol/kg
O=C(O)[C@H]1CN(C/C=C/P(=O)(O)O)CCN1 [MIDAFOTEL],ED50,[26],8.6 µmol/kg
same,ED50,[27],6.8 µmol/kg
same,ED50,[15],2.5 µmol/kg
same,IC50,[9],0.04 µM
same,ED50,[29],11 µmol/kg
same,ED50,[31],17 µmol/kg
same,ED50,[19],1.2 µmol/kg
same,ED50,[21],0.79 µmol/kg
same,ED50,[23],1.8 µmol/kg
O=C1NC(=O)C(c2ccccc2)(c2ccccc2)N1 [PHENYTOIN],ED50,[34],2.2 µmol/kg
same,ED50,[35],31 µmol/kg
same,ED50,[36],9.1 µmol/kg
same,ED50,[37],8.7 µmol/kg
same,ED50,[38],11 µmol/kg
same,ED50,[39],7.3 µmol/kg
CCCC(CCC)C(=O)O [VALPROIC ACID],ED50,[34],498 µmol/kg
same,ED50,[35],878 µmol/kg
same,ED50,[36],258 µmol/kg
same,ED50,[37],205 µmol/kg
same,ED50,[38],275 µmol/kg
same,ED50,[39],187 µmol/kg
